Test results published in ChEMBL document CHEMBL1154369, “Betulin-derived compounds as inhibitors of alphavirus replication” (J Nat Prod, 2009).

How the values were obtained:
[1] = tested on: Semliki Forest virus; test: Antiviral activity against SFV infected in BHK cells assessed as surviving virus fraction at 50 uM after 14 hrs by luciferase reporter gene assay; assay type: functional; parameters: scale not given here
[2] = Cytotoxicity against human HuH7 cells assessed as cell viability at 50 uM after 24 hrs
[3] = tested on: Semliki Forest virus; test: Antiviral activity against SFV infected in BHK cells after 14 hrs by luciferase reporter gene assay; assay type: functional, organism-based
Outline: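 SFV-Rluc reporter virus from infectious cDNA clone; BHK-21 cells infected at low multiplicity (0.001 PFU/cell) and incubated 14 h, spanning over 2 infectious cycles. Serial dilutions of each derivative tested. Luciferase read-out as surviving virus fraction. IC50 from a sigmoidal dose-response fit; means ± SD, n = 6. 3′-Amino-3′-deoxyadenosine (20 µM) served as screen positive control.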

[4] = Cytotoxicity against human HuH7 cells assessed as cell viability at 500 uM after 24 hrs; assay type: cell-based, Huh-7; conditions: read-out: Activity
Outline: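 Huh-7 human hepatocellular carcinoma cells exposed 24 h to derivative at 500 µM in an extended cytotoxicity analysis. Viability measured as intracellular ATP content and reported as surviving fraction.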

Structure (SMILES)	Activity [1] [%]	viability at 24 h, 50 µM [2] [%]	IC50 ([3]; read-out: IC50) [µM]	IC50 ([3]; read-out: pIC50 (converted)) [µM]	viability at 24 h, 500 µM [4] [%]
C=C(C)[C@@H]1CC[C@]2(C(=O)N[C@@H](CC(=O)OC)C(=O)OC)CC[C@]3(C)[C@H](CC[C@@H]4[C@@]5(C)CCC(=O)C(C)(C)[C@@H]5CC[C@]43C)[C@@H]12	40	30			
CC(C)[C@@]12CC[C@]3(CO)CC[C@]4(C)C(=C31)[C@H](C[C@@H]1[C@@]3(C)CC[C@H](O)C(C)(C)[C@@H]3CC[C@]14C)n1c(=O)n(-c3ccccc3)c(=O)n12	73	85			
CCCC(=O)OC[C@]12CC[C@]3(C(C)C)C1=C1[C@H](C[C@@H]4[C@@]5(C)CC[C@H](OC(=O)CCC)C(C)(C)[C@@H]5CC[C@@]4(C)[C@]1(C)CC2)n1c(=O)n(C)c(=O)n13	18	93	30.1	30.2	
CC(C)[C@@]12CC[C@]3(COC(=O)C4CCCCC4)CC[C@]4(C)C(=C31)[C@H](C[C@@H]1[C@@]3(C)CC[C@H](OC(=O)C5CCCCC5)C(C)(C)[C@@H]3CC[C@]14C)n1c(=O)n(C(C)(C)C)c(=O)n12	40	83			
CC(=O)OC[C@]12CC[C@]3(C(C)C)O[C@]13[C@H]1CC[C@@H]3[C@@]4(C)CC[C@H](OC(C)=O)C(C)(C)[C@@H]4CC[C@@]3(C)[C@]1(C)CC2	16	92	13.3	11.5	> 80
C=C(C)[C@@H]1CC[C@]2(C(=O)OC)CC[C@]3(C)[C@H](CC[C@@H]4[C@@]5(C)CC[C@H](O)C(C)(C)[C@@H]5CC[C@]43C)[C@@H]12 [METHYL BETULINATE]	68	1			
C=C(C)[C@@H]1CC[C@]2(CO)CC[C@]3(C)[C@H](CC[C@@H]4[C@@]5(C)CC[C@H](O)C(C)(C)[C@@H]5CC[C@]43C)[C@@H]12 [BETULIN]	7	83	45.5	45.7	> 80
C=C(C)[C@@H]1CC[C@]2(COS(C)(=O)=O)CC[C@]3(C)[C@H](CC[C@@H]4[C@@]5(C)CC[C@H](OC(C)=O)C(C)(C)[C@@H]5CC[C@]43C)[C@@H]12	46	99			
CC(C)C(=O)OC[C@]12CC[C@]3(C(C)C)C1=C1[C@H](C[C@@H]4[C@@]5(C)CC[C@H](OC(=O)C(C)C)C(C)(C)[C@@H]5CC[C@@]4(C)[C@]1(C)CC2)n1c(=O)n(C)c(=O)n13	24	106			> 80
C=C(C)[C@@H]1CC[C@]2(C(=O)OC)CC[C@]3(C)[C@H](CC[C@@H]4[C@@]5(C)CCC(=O)C(C)(C)[C@@H]5CC[C@]43C)[C@@H]12 [METHYL BETULONATE]	71	83			
C=C(C)[C@@H]1CC[C@]2(/C=N/O)CC[C@]3(C)[C@H](CC[C@@H]4[C@@]5(C)CC[C@H](O)C(C)(C)[C@@H]5CC[C@]43C)[C@@H]12	55	82			
CC(C)[C@@]12CC[C@]3(COC(=O)C4CCCCC4)CC[C@]4(C)C(=C31)[C@H](C[C@@H]1[C@@]3(C)CC[C@H](OC(=O)C5CCCCC5)C(C)(C)[C@@H]3CC[C@]14C)n1c(=O)n(C)c(=O)n12	44	97			
C=C(C)[C@@H]1CC[C@]2(COC(=O)CBr)CC[C@]3(C)[C@H](CC[C@@H]4[C@@]5(C)CC[C@H](O)C(C)(C)[C@@H]5CC[C@]43C)[C@@H]12	125	11			
CCn1c(=O)n2n(c1=O)[C@]1(C(C)C)CC[C@]3(COC(C)=O)CC[C@]4(C)C(=C31)[C@@H]2C[C@@H]1[C@@]2(C)CC[C@H](OC(C)=O)C(C)(C)[C@@H]2CC[C@]14C	24	40			
C=C(C)[C@@H]1CC[C@]2(COC(=O)c3cccnc3)CC[C@]3(C)[C@H](CC[C@@H]4[C@@]5(C)CC[C@H](O)C(C)(C)[C@@H]5CC[C@]43C)[C@@H]12	43	94			
C=C(C)[C@@H]1CC[C@]2(C#N)CC[C@]3(C)[C@H](CC[C@@H]4[C@@]5(C)CC/C(=N\OC(C)=O)C(C)(C)[C@@H]5CC[C@]43C)[C@@H]12	73	85			
CC(C)[C@@]12CC[C@]3(COC(=O)c4ccccc4)CC[C@]4(C)C(=C31)[C@H](C[C@@H]1[C@@]3(C)CC[C@H](OC(=O)c5ccccc5)C(C)(C)[C@@H]3CC[C@]14C)n1c(=O)n(C)c(=O)n12	22	108			

Structure (SMILES)	Activity [1] [%]	viability at 24 h, 50 µM [2] [%]	IC50 ([3]; read-out: IC50) [µM]	IC50 ([3]; read-out: pIC50 (converted)) [µM]	viability at 24 h, 500 µM [4] [%]
C=C(C)[C@@H]1CC[C@]2(C(=O)Oc3ccc(C=O)cc3OC)CC[C@]3(C)[C@H](CC[C@@H]4[C@@]5(C)CCC(=O)C(C)(C)C5CC[C@]43C)[C@@H]12 (some centres undefined) [VANILLINYL BETULONATE]	43	89			
C=C(C)[C@@H]1CC[C@]2(COC(=O)/C=C/c3ccccc3)CC[C@]3(C)[C@H](CC[C@@H]4[C@@]5(C)CC[C@H](O)C(C)(C)[C@@H]5CC[C@]43C)[C@@H]12	111	96			
COc1cccc(-n2c(=O)n3n(c2=O)[C@]2(C(C)C)CC[C@]4(COC(C)=O)CC[C@]5(C)C(=C42)[C@@H]3C[C@@H]2[C@@]3(C)CC[C@H](OC(C)=O)C(C)(C)[C@@H]3CC[C@]25C)c1	121	93			
CCC(=O)OC[C@]12CC[C@]3(C(C)C)C1=C1[C@H](C[C@@H]4[C@@]5(C)CC[C@H](OC(=O)CC)C(C)(C)[C@@H]5CC[C@@]4(C)[C@]1(C)CC2)n1c(=O)n(C)c(=O)n13	21	75			
C=C(C)[C@@H]1CC[C@]2(COC(=O)c3ccccc3NC(C)=O)CC[C@]3(C)[C@H](CC[C@@H]4[C@@]5(C)CC[C@H](O)C(C)(C)[C@@H]5CC[C@]43C)[C@@H]12	82	94			
C=C(C)[C@@H]1CC[C@]2(C#N)CC[C@]3(C)[C@H](CC[C@@H]4[C@@]5(C)CC[C@H](OC(C)=O)C(C)(C)[C@@H]5CC[C@]43C)[C@@H]12	60	69			
C=C(C)[C@@H]1CC[C@]2(/C=N/O)CC[C@]3(C)[C@H](CC[C@@H]4[C@@]5(C)CC/C(=N\O)C(C)(C)[C@@H]5CC[C@]43C)[C@@H]12 [BETULIN-3,28-DIOXIME]	121	80			
C=C(C)[C@@H]1CC[C@]2(COC(=O)CCC(C)=O)CC[C@]3(C)[C@H](CC[C@@H]4[C@@]5(C)CC[C@H](OC(=O)CCC(C)=O)C(C)(C)[C@@H]5CC[C@]43C)[C@@H]12	74	109			
CC(=O)OC[C@]12CC[C@]3(C(C)C)C1=C1[C@H](C[C@@H]4[C@@]5(C)CC[C@H](OC(C)=O)C(C)(C)[C@@H]5CC[C@@]4(C)[C@]1(C)CC2)n1c(=O)n(-c2ccc4c(c2)CCC4)c(=O)n13	81	93			
C=C(C)[C@@H]1CC[C@]2(CO)CC[C@]3(C)[C@H](CC[C@@H]4[C@@]5(C)CC=CC(C)(C)[C@@H]5CC[C@]43C)[C@@H]12	121	85			
CC(=O)OC[C@]12CC[C@]3(C(C)C)C1=C1[C@H](C[C@@H]4[C@@]5(C)CC[C@H](OC(C)=O)C(C)(C)[C@@H]5CC[C@@]4(C)[C@]1(C)CC2)n1c(=O)n(-c2ccc(F)cc2)c(=O)n13	64	95			
C=C(C)[C@@H]1CC[C@]2(COC(=O)C3C(C=C(C)C)C3(C)C)CC[C@]3(C)[C@H](CC[C@@H]4[C@@]5(C)CC[C@H](O)C(C)(C)[C@@H]5CC[C@]43C)[C@@H]12 (some centres undefined)	95	90			
C=C(C)[C@@H]1CC[C@]2(C=O)CC[C@]3(C)[C@H](CC[C@@H]4[C@@]5(C)CC[C@H](O)C(C)(C)[C@@H]5CC[C@]43C)[C@@H]12 [BETULINALDEHYDE]	1	0			
C=C(C)[C@@H]1CC[C@]2(COC(=O)COc3cc(C(C)C)ccc3C)CC[C@]3(C)[C@H](CC[C@@H]4[C@@]5(C)CC[C@H](O)C(C)(C)[C@@H]5CC[C@]43C)[C@@H]12	80	103			
CC(C)[C@@]12CC[C@]3(COC(=O)c4ccccc4)CC[C@]4(C)C(=C31)[C@H](C[C@@H]1[C@@]3(C)CC[C@H](OC(=O)c5ccccc5)C(C)(C)[C@@H]3CC[C@]14C)n1c(=O)n(-c3ccccc3)c(=O)n12	50	88			
C=C(C)[C@@H]1CC[C@]2(COC(C)=O)CC[C@]3(C)[C@H](CC[C@@H]4[C@@]5(C)CC[C@H](OC(C)=O)C(C)(C)[C@@H]5CC[C@]43C)[C@@H]12 [BETULIN DIACETATE]	21	97	9.1	9.12	
C=C(C)[C@@H]1CC[C@]2(COC(C)=O)CC[C@]3(C)[C@H](CC[C@@H]4[C@@]5(C)CC=CC(C)(C)[C@@H]5CC[C@]43C)[C@@H]12	98	95			
